Read-outs that look alike come from different tables or passages of the source. Marks after values point to notes of the source that are not given here. One block for each molecule: values may come before it.
Columns and labels:
[1] = type: in vivo, healthy Japanese male volunteers; conditions: for AUC ratio (period II/period I) / Cmax ratio (period II/period I) / t1/2,z ratio (period II/period I) / tmax difference (period II − period I) / CL/F ratio (period II/period I): APZ + FLV vs APZ alone; for AUC ratio (period II/period I) / Cmax ratio (period II/period I) / t1/2,z ratio (period II/period I) / CL/F ratio (period II/period I): geometric mean ratio; for tmax difference (period II − period I): mean difference
In short: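 Healthy Japanese men aged 20–40 y (BMI 18.5–25.0), CYP2D6-genotyped from blood DNA; 7 per genotype randomly selected. Period I: 3 mg APZ tablet orally, fasting; 34-day washout. Fluvoxamine pretreatment 6 days, then APZ given at SSRI steady state, fluvoxamine continued 14 days. Heparinized plasma sampled predose to 336 h, stored −20°C; APZ and DAPZ by LC-MS/MS. Mean ± SD; per-subject period II/I GMR.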

[2] = cited from earlier work
[3] = type: in vivo, healthy Japanese male volunteers; conditions: for AUC ratio (period II/period I) / Cmax ratio (period II/period I) / t1/2,z ratio (period II/period I) / tmax difference (period II − period I) / CL/F ratio (period II/period I): APZ + PRX vs APZ alone; for AUC ratio (period II/period I) / Cmax ratio (period II/period I) / t1/2,z ratio (period II/period I) / CL/F ratio (period II/period I): geometric mean ratio; for tmax difference (period II − period I): mean difference
[4] = clinical doses of PRX (20–30 mg q.d.); cited from earlier work
CYP3A4 [5] = tested on: CYP3A4; set-up: species or system healthy Japanese male volunteers; conditions: FLV 100 mg/day, calculated from APZ CL/F
CYP2D6 [6] = conditions: coadministration of FLV (100 mg q.d.); cited from earlier work
CYP3A4 [7] = conditions: coadministration of FLV (100 mg q.d.); cited from earlier work
CYP2D6 [8] = assay: Calculation of the contribution of CYP2D6 to APZ metabolism; set-up: species or system healthy Japanese male volunteers; conditions: before CYP inhibition
[9] = APZ 3 mg with CYP3A4 inhibitor itraconazole 100 mg; Japanese EM subjects; cited from earlier work
[10] = CYP2D6 EM, APZ + FLV 100 mg/day (period II), single oral 3 mg APZ, mean ± SD
[11] = CYP2D6 EM, APZ alone (period I), FLV group, single oral 3 mg APZ, mean ± SD
[12] = CYP2D6 IM, APZ + FLV 100 mg/day (period II), single oral 3 mg APZ, mean ± SD
[13] = CYP2D6 IM, APZ alone (period I), FLV group, single oral 3 mg APZ, mean ± SD
[14] = CYP2D6 EM, APZ + PRX 20 mg/day (period II), single oral 3 mg APZ, mean ± SD
[15] = CYP2D6 EM, APZ alone (period I), PRX group, single oral 3 mg APZ, mean ± SD
[16] = CYP2D6 IM, APZ + PRX 20 mg/day (period II), single oral 3 mg APZ, mean ± SD
[17] = CYP2D6 IM, APZ alone (period I), PRX group, single oral 3 mg APZ, mean ± SD
[18] = male, human, plasma, oral, 3 mg

Cmax [1, 10]: 1.6 ± 0.2 ng/mL
t1/2,z [1, 10]: 227.8 ± 63.2 h
tmax [1, 10]: 72.0 ± 0.0 h
AUC ratio (period II/period I) ([1]; CYP2D6 EM): 2.05^a
Cmax ratio (period II/period I) ([1]; CYP2D6 EM): 1.23^a
t1/2,z ratio (period II/period I) ([1]; CYP2D6 EM): 2.00^a
tmax difference (period II − period I) ([1]; CYP2D6 EM): 12.00^b h
Cmax [1, 11]: 1.3 ± 0.3 ng/mL
t1/2,z [1, 11]: 115.0 ± 39.6 h
tmax [1, 11]: 60.0 ± 13.1 h
Cmax [1, 12]: 1.2 ± 0.3 ng/mL
tmax [1, 12]: 157.7 ± 36.3 h
Cmax ratio (period II/period I) ([1]; CYP2D6 IM): 0.95^a
tmax difference (period II − period I) ([1]; CYP2D6 IM): 37.71^b h
Cmax [1, 13]: 1.2 ± 0.3 ng/mL
tmax [1, 13]: 120.0 ± 41.6 h
Cmax [3, 14]: 0.9 ± 0.1 ng/mL
tmax [3, 14]: 89.1 ± 38.5 h
AUC ratio (period II/period I) ([3]; CYP2D6 EM): 1.21
Cmax ratio (period II/period I) ([3]; CYP2D6 EM): 0.67
t1/2,z ratio (period II/period I) ([3]; CYP2D6 EM): 1.91
tmax difference (period II − period I) ([3]; CYP2D6 EM): 37.71 h
Cmax [3, 15]: 1.3 ± 0.3 ng/mL
t1/2,z [3, 15]: 86.1 ± 10.7 h
tmax [3, 15]: 51.4 ± 16.6 h
Cmax [3, 16]: 0.8 ± 0.1 ng/mL
tmax [3, 16]: 133.7 ± 27.2 h
AUC ratio (period II/period I) ([3]; CYP2D6 IM): 0.89
Cmax ratio (period II/period I) ([3]; CYP2D6 IM): 0.88
t1/2,z ratio (period II/period I) ([3]; CYP2D6 IM): 0.73
tmax difference (period II − period I) ([3]; CYP2D6 IM): 30.71 h
Cmax [3, 17]: 1.0 ± 0.2 ng/mL
tmax [3, 17]: 103.0 ± 38.7 h
Compound: O=c1ccc2ccc(OCCCCN3CCN(c4cccc(Cl)c4Cl)CC3)cc2[nH]1 [Dehydroaripiprazole, dehydroaripiprazole]
excretion in urine and feces [2]: almost no

Compound: Fc1ccc([C@@H]2CCNC[C@H]2COc2ccc3c(c2)OCO3)cc1 [PRX, paroxetine]
steady-state blood concentrations [4]: 35 to 43 ng/mL

percent inhibition of CYP3A4 by coadministration of FLV (CYP3A4 [5]; CYP2D6 EM subjects): 64%
percent inhibition of CYP3A4 by coadministration of FLV (CYP3A4 [5]; CYP2D6 IM subjects): 48%
Compound: COCCCC/C(=N\OCCN)c1ccc(C(F)(F)F)cc1 [FLV, fluvoxamine]
effect on the PK of desipramine and metoprolol (CYP2D6 substrates) (CYP2D6 [6]): without significantly affecting
increase in blood concentration of CYP3A4 substrates (CYP3A4 [7]): several-fold

CL/F [1, 10]: 2.03 ± 0.46 L/h
AUC ratio (period II/period I) ([1]; CYP2D6 EM): 1.63^a
CL/F ratio (period II/period I) ([1]; CYP2D6 EM): 0.61^a
Cmax ratio (period II/period I) ([1]; CYP2D6 EM): 1.39^a
t1/2,z ratio (period II/period I) ([1]; CYP2D6 EM): 1.44^a
CL/F [1, 11]: 3.30 ± 0.59 L/h
decrease in CL/F by coadministration of fluvoxamine ([1]; CYP2D6 EMs): 39%
CL/F [1, 12]: 1.26 ± 0.35 L/h
AUC ratio (period II/period I) ([1]; CYP2D6 IM): 1.65^a
CL/F ratio (period II/period I) ([1]; CYP2D6 IM): 0.60^a
Cmax ratio (period II/period I) ([1]; CYP2D6 IM): 1.27^a
t1/2,z ratio (period II/period I) ([1]; CYP2D6 IM): 1.49^a
tmax difference (period II − period I) ([1]; CYP2D6 IM): 0.00^b h
CL/F [1, 13]: 2.10 ± 0.69 L/h
decrease in CL/F by coadministration of fluvoxamine ([1]; CYP2D6 IMs): 40%
decrease in CL/F in period II (FLV) compared with period I ([1]; both the IM and EM subjects): approximately 40%
AUC [1, 18]: 1540 ng·h/mL
Cmax [1, 18]: 15.3 ± 3.4 ng/mL
half-life [1, 18]: 105 ± 6.8 h
tmax ([1]; male, human, plasma, oral, 3 mg, tmax, CYP2D6 IM, APZ alone (period I), FLV group, single oral 3 mg APZ, mean ± SD): 3 ± 1.8 h
AUC ([1]; male, human, plasma, po, 3 mg): 935 ± 173 ng·h/mL
Cmax ([1]; male, human, plasma, po, 3 mg): 14.7 ± 2.9 ng/mL
percent contribution of CYP2D6 to total CL/F (metabolic activity) of APZ (CYP2D6 [8]; CYP2D6 EM, FLV coadministration group): 40%
percent contribution of CYP2D6 to total CL/F (metabolic activity) of APZ (CYP2D6 [8]; CYP2D6 EM, PRX coadministration group): 62%
percent contribution of CYP2D6 to total CL/F (metabolic activity) of APZ (CYP2D6 [8]; CYP2D6 IM, FLV coadministration group): 18%
percent contribution of CYP2D6 to total CL/F (metabolic activity) of APZ (CYP2D6 [8]; CYP2D6 IM, PRX coadministration group): 24%
decrease in CL/F by coadministration of PRX ([3]; CYP2D6 EM subjects): 58%
increase in Cmax by coadministration of PRX ([3]; CYP2D6 EM subjects): 39%
CL/F [3, 14]: 2.22 ± 0.31 L/h
AUC ratio (period II/period I) ([3]; CYP2D6 EM): 2.40^a
CL/F ratio (period II/period I) ([3]; CYP2D6 EM): 0.42^a
Cmax ratio (period II/period I) ([3]; CYP2D6 EM): 1.39^a
t1/2,z ratio (period II/period I) ([3]; CYP2D6 EM): 1.83^a
CL/F [3, 15]: 5.42 ± 1.25 L/h
decrease in CL/F by coadministration of PRX ([3]; CYP2D6 IM subjects): 23%
CL/F [3, 16]: 1.78 ± 0.20 L/h
AUC ratio (period II/period I) ([3]; CYP2D6 IM): 1.30^a
CL/F ratio (period II/period I) ([3]; CYP2D6 IM): 0.77^a
Cmax ratio (period II/period I) ([3]; CYP2D6 IM): 1.27^a
t1/2,z ratio (period II/period I) ([3]; CYP2D6 IM): 1.21^a
CL/F [3, 17]: 2.32 ± 0.33 L/h
interindividual variability in CL/F ([3]; EM subjects of PRX group, APZ alone): 23 % CV
interindividual variability in CL/F ([3]; EM subjects, coadministration of PRX): 14 % CV
interindividual variability in CL/F ([3]; IM subjects of PRX group, APZ alone): 14 % CV
AUC [3, 18]: 1320 ng·h/mL
Cmax [3, 18]: 14.5 ± 3.4 ng/mL
half-life [3, 18]: 107 ± 18.9 h
tmax ([3]; male, human, plasma, oral, 3 mg, tmax, CYP2D6 IM, APZ alone (period I), PRX group, single oral 3 mg APZ, mean ± SD): 3.3 ± 1.6 h
tmax ([3]; male, human, plasma, oral, tmax, coadministration of APZ with PRX in period II): ~2 h
AUC ([3]; male, human, plasma, po, 3 mg): 582 ± 150 ng·h/mL
Cmax ([3]; male, human, plasma, po, 3 mg): 12.6 ± 2.6 ng/mL
half-life ([3]; male, human, plasma, po, 3 mg): 60.7 ± 9.2 h
Compound: O=C1CCc2ccc(OCCCCN3CCN(c4cccc(Cl)c4Cl)CC3)cc2N1 [Aripiprazole, aripiprazole]
decrease in CL/F [9]: 27%
